# Shown are actives, neighbours in structure and some others; about 1.5% of the full set was active somewhere.
# APJ agonist = agonists of human APJ apelin receptor; P35414; CHO-K1 APJ PathHunter beta-arrestin, luminescence; 0% DMSO wells, 100% apelin; activation, % at 20 µM; 330,000 compounds, 0.11% hits;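 active = activation more than six SD over the plate average, tested at 20 µM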;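 note: 0% = DMSO alone and 100% = apelin-13 at 10 nM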
#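 assay system = CHO-K1 APJ beta-arrestin complementation cell line | input = cell density 1000 per well | dosing = compound 20 µM once, DMSO 1% | timing = compound 90 min 25 °C, reagent 1 h | measured by = luminescence from split beta-galactosidase complementation, Galacton Star/Emerald II substrate | read-out basis = APJ agonist activity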
# EBI2 antag = antagonists of human EBI2 receptor | EBI2 beta-arrestin recruitment, luminescence, 7a,25-OHC stimulated | inhibition, % at 5 µM | 360,000 compounds, 0.81% hits; in the data active = inhibition above about 38%;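 note: enzyme fragment complementation signal reports receptor beta-arrestin coupling in cells; 0% = agonist plus DMSO wells and 100% = wells without agonist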
# APJ antagonist = blocks the human apelin receptor APJ | P35414 | CHO-K1 APJ beta-arrestin complementation, luminescence | inhibition, % at 20 µM | 330,000 compounds, 0.32% hits | AID 2521;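 active = inhibition above about 40% at 20 µM, limit read from the data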;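 note: cells challenged with 10 nM apelin-13 agonist together with compound; plate controls were apelin-13 plus DMSO wells for no effect and DMSO wells lacking apelin-13 for full effect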
# CXCR6 inh = blocks human CXCR6 beta-arrestin recruitment; O00574; CHO-K1 PathHunter CXCR6 beta-arrestin, luminescence; inhibition, % at 20 µM; 360,000 compounds, 0.36% hits; AID 602244; in the data active = inhibition above about 34%, passing the limit was not always enough;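 note: antagonist mode with CXCL16 agonist at 10 nM final; 0% = 10 nM CXCL16 with DMSO and 100% = unstimulated wells without agonist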
# Target sequence (O00574 whole entry, looked up): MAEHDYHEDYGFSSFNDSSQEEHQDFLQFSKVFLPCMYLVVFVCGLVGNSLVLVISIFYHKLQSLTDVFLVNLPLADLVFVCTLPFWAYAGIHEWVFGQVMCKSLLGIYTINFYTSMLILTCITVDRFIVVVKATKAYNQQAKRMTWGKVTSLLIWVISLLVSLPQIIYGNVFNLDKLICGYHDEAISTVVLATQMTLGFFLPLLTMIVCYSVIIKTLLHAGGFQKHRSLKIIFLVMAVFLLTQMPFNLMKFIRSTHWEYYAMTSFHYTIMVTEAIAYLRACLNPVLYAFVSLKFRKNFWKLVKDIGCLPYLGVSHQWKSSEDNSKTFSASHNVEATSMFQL
# CCR6 antagonist = antagonists of human CCR6 receptor; P51684; CHO-K1 CCR6 PathHunter beta-arrestin, luminescence, CCL20-stimulated; inhibition, % at 20 µM; 340,000 compounds, 0.49% hits; AID 493098;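 active = compounds whose inhibition of the agonist-driven luminescence signal at 20 µM reaches about 50%, limit read from the data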;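 note: cells stimulated with CCL20 at 14 nM final; plate controls were DMSO with CCL20 for no effect and DMSO without agonist for full effect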
# APJ ag conf = confirmation of human APJ apelin receptor agonists; shares compounds with APJ agonist; CHO-K1 APJ PathHunter beta-arrestin, luminescence; activation, % at 20 µM; 310 compounds, 10% hits; AID 2764;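 active = activation above 40%, taking the highest of four retests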;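 note: plate controls were DMSO wells for no effect and apelin-13 at 10 nM for full effect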
# APJ antag confirm = APJ receptor antagonism confirmation. APJ beta-arrestin recruitment, luminescence, antagonist mode. AID 2766. inhibition, % at 20 µM. shares compounds with APJ antagonist. 950 compounds, 66% hits; in the data active = inhibition above about 50%
# An asterisk follows results filed as active; / = no result given; ! = not active in a repeat.
SMILES,APJ agonist,EBI2 antag,APJ antagonist,CXCR6 inh,CCR6 antagonist,others
COc1cccc(C(c2nnnn2Cc2ccccc2)N2CCC3(CC2)C(=O)NCN3c2ccccc2)c1OC (stereo not drawn),/,10,/,3,/,
Cc1ccc(/C=C2\C(=O)NC(=S)N(c3ccc(F)cc3)C2=O)s1,1,3,2,20,38,
CCN(CC)c1ccccc1,-2,1,2,3,2,
CC1=CC2/C=C(\C)CCC(O)C(O)/C=C/C(=O)C23C(=O)NC(CC(C)C)C3C1C (stereo not drawn),-1,47*,19,29,33,
CCOC(=O)[C@]12Cc3cc(OC)ccc3[C@H]1N(C)C(=O)c1ccccc12,/,6,/,9,/,
CC[n+]1c(/C=C/C=C/c2ccc(N(C)C)cc2)sc2ccccc21,-4,13,35,53*,70*,
CCn1nc(-c2cccs2)nc2c(=O)n(C)c(=O)nc1-2,/,26,/,13,100*,
CN1C(=O)C(=Cc2ccc(N3CCCCCC3)o2)C(=O)N(C)C1=S,-6,12,47*,19,34,APJ antag confirm=79*
C[n+]1ccc(-c2ccccc2)c2ccccc21,0,-6,-14,-3,11,
CCOC(=O)[C@]12Cc3ccccc3[C@H]1N(CCC(=O)OC)C(=O)c1ccccc12,/,6,/,-7,/,
CN1C[C@H](CO)C=C2c3cccc4[nH]cc(c34)C[C@H]21,17*,-5,-127,-8,3,APJ ag conf=-4
O=C(COc1ccccc1)N1CCN(CC2CC3C=CC2C3)CC1 (stereo not drawn),-2,42,6,-8,5,
Cc1ccc(/C=C2\C(=O)NC(=S)N(c3ccccc3F)C2=O)s1,/,11,/,40*,96*,
O=S(=O)(c1ccc(Cl)cc1)N1Cc2cc(Br)ccc2-n2nncc2C1,/,14,/,-4,/,
N#Cc1c(/N=C/c2ccc(O)cc2O)sc2c1C1CCN2CC1,-7,-9,42*,8,39,APJ antag confirm=36
Fc1cccc(-c2ccc3c(c2)CNCc2cnnn2-3)c1,/,-3,/,-2,/,
CC1CCCN(CC(=O)c2ccc(Cl)c(Cl)c2)C1 (stereo not drawn),-15,16,122*,66*,101*,APJ antag confirm=158*
COC(=O)C1=C(c2ccccc2OCc2ccccc2)C[C@@H]2CC[C@H]1N2C(=O)NCCOc1ccc(OC)cc1,-4,51*,2,15,14,
O=[N+]([O-])/C=C/c1c(Cl)cccc1Cl,/,-24,/,100*,105*,
O=C1c2ccccc2-n2nnc(-c3ccccc3)c2C2c3cc(Br)ccc3CCN12 (stereo not drawn),/,-8,/,-10,/,
O=C(NCP(=O)(Oc1ccccc1)Oc1ccccc1)OCc1ccccc1,/,0,/,6,/,
CC1=C(C)CN2CC(C#N)=C(N)C2C1 (stereo not drawn),/,-14,/,-3,/,
O=C1/C(=C/c2ccccc2)C[C@@]2(O)[C@H]3Cc4ccc(O)c5c4[C@@]2(CCN3CC2CC2)C1O5 (stereo partly drawn),-9,55*,56*,58*,80*,APJ antag confirm=93*
COC(=O)C1=C(c2ccc(OCc3ccccc3)cc2)C[C@@H]2CC[C@H]1N2C(=O)NCc1ccccc1OC,/,21,/,8,/,
C/C=C1\NC(=O)[C@H](C)NC(=O)[C@@H](NC(=O)[C@H](Cc2ccc(O)cc2)NC(=O)[C@@H](NC(=O)/C(C)=C/C)C(C)C)[C@@H](C)OC(=O)[C@H](CCCc2ccc(O)cc2)NC(=O)[C@@H](CCC(=O)O)NC1=O,/,-7,/,-2,/,
SMILES,APJ agonist,EBI2 antag,APJ antagonist,CXCR6 inh,CCR6 antagonist,others
CC(CN1CCOCC1)C(C#N)(c1ccccc1)c1ccccc1 (stereo not drawn),/,3,/,4,11,
C=C1C(=O)O[C@@H]2C[C@@H](C)[C@@H]3C=CC(=O)[C@@]3(C)[C@@H](O)[C@H]12,-9,57*,47*,31,45,APJ antag confirm=69*
CCn1c(O)c(N=Nc2cccc(S(=O)(=O)N3CCOCC3)c2)c(=O)n(CC)c1=S,-5,12,20,3,24,
CCCCCn1c(N)c(C(=O)NCc2cccs2)c2nc3ccccc3nc21,-7,/,45*,/,12,APJ antag confirm=47
O=C(COc1ccccc1)N1CCN(C2CCCC2)CC1,-1,25,12,-3,-9,
COc1ccc(CN2C(=O)NC(=O)/C(=C\c3ccco3)C2=O)cc1,18*,0,5,-16,15,APJ ag conf=13
O=C(c1cc2c(s1)-c1ccccc1OC2)N1CCC2(CC1)OCCO2,-5,88*,-6,0,8,
NC(N)=N/N=C/c1cn(-c2ccccc2)nc1-c1cccs1,11*,-16,-40,-18,3,
Cc1nc2cc(F)ccc2n1C1CCN(Cc2nnnn2CCc2ccccc2)CC1,-6,17,10,2,-7,
CCOC(=O)[C@]12Cc3cc(C)ccc3[C@H]1N(C1CCCCC1)C(=O)c1cc(OC)ccc12,/,76*,/,26,/,
O=C1NCN(c2ccccc2)C12CCN(C(c1ccccc1OC(F)(F)F)c1nnnn1C1CCCC1)CC2 (stereo not drawn),/,3,/,8,/,
O=C1CC23c4ccccc4N4C(=O)CC5OCC=C6CN1C2CC6C5C43 (stereo not drawn),/,-9,/,-4,2,
CCCCn1c(N)c(C(=O)NCc2cccs2)c2nc3ccccc3nc21,-9,15,49*,1,6,APJ antag confirm=6
CC(C)(C)n1nnnc1C(c1cccs1)N1CCC2(CC1)C(=O)NCN2c1ccccc1 (stereo not drawn),/,3,/,-1,/,
CCCCOCCCn1c(N)c(C(=O)OCCOC)c2nc3ccccc3nc21,-20,5,59*,14,1,APJ antag confirm=-13
CCC1CCCCN1CC(=O)c1ccc(OC(F)F)cc1 (stereo not drawn),-5,-1,44*,8,25,APJ antag confirm=52*
O=C1NC(=O)N(Cc2ccco2)C(=O)/C1=C/c1ccc(-c2cccc([N+](=O)[O-])c2)o1,-4,24,24,35,65*,
CCCNC(=O)N1[C@H]2CC[C@@H]1C(C(=O)OC)=C(c1ccc(Cl)c(C(F)(F)F)c1)C2,-1,-4,1,5,12,
C[C@]12CC[C@@H](O)CC1=CCC1C2CC[C@]2(C)C(=O)[C@H](F)CC12 (stereo partly drawn),-2,1,0,1,-3,
CC12CCCCC1=NC(c1ccc(Br)cc1)N2O (stereo not drawn),-12,-6,51*,34,55*,APJ antag confirm=39
ON1C2CCCCC2N(O)C1c1ccccc1 (stereo not drawn),-15,-1,33,34,67*,
CC(C)[C@H]1C(=O)N2CCC[C@H]2[C@]2(O)O[C@](NC(=O)[C@@H]3C=C4c5cccc6[nH]cc(c56)C[C@H]4N(C)C3)(C(C)C)C(=O)N12,16,5,6,-5,5,
